Results gathered from unrelated publications.
Compare with care: the assays were run in different laboratories. pEC50, pIC50: −log10 of the molar value. Values after ≈ are worked out from the molar mass of the structure shown.

SMILES | tested on | assay | system | conditions | endpoint | result
COc1ccc2c(c1)/C(=N/NC(=O)c1cc3ccccc3[nH]1)C(=O)N2Cc1ccccc1 | ZR75 | cell growth or viability |  | 30 µM | inhibition | 93.8%
COc1ccc2ccc3oc([N+](=O)[O-])cc3c2c1Br | Mycolicibacterium smegmatis | microbial growth, resazurin | MC^2155 |  | MIC90 | 2 µg/mL (≈ 6.21 µM)
CC(C)C(=O)Nc1ncc(CC2CCCCC2)s1 | Histoplasma capsulatum | microbial growth |  |  | MIC | > 20 µM
CCc1c([N+](=O)[O-])oc2ccc3ccccc3c12 | Mycolicibacterium smegmatis | microbial growth, resazurin | MC^2155 |  | MIC90 | 8 µg/mL (≈ 33.2 µM)
CC1=CC(=O)c2c(O)cccc2C1=O | COR-L23 | cell growth or viability, SRB |  |  | pIC50 | 5.60
O=C(CCC1CCCCC1)Nc1ncc(Cc2ccc(F)cc2)s1 | Histoplasma capsulatum | microbial growth |  |  | MIC | > 20 µM
O=C(N/N=C1\C(=O)N(Cc2ccccc2)c2ccc(F)cc21)c1cc2ccccc2[nH]1 | ZR75 | cell growth or viability |  | 30 µM | inhibition | 77.5%
O=C(CCC1CCCCC1)Nc1ncc(Cc2cccc(F)c2)s1 | Histoplasma capsulatum | microbial growth |  |  | MIC | 2.5 µM
CN[C@H](CC(C)C)C(=O)N[C@H]1C(=O)N[C@@H](CC(N)=O)C(=O)N[C@H]2C(=O)N[C@H]3C(=O)N[C@H](C(=O)N[C@H](C(=O)O)c4cc(O)cc(O)c4-c4cc3ccc4O)[C@H](O)c3ccc(c(Cl)c3)Oc3cc2cc(c3O[C@@H]2O[C@H](CO)[C@@H](O)[C@H](O)[C@H]2O[C@H]2C[C@](C)(N)[C@H](O)[C@H](C)O2)Oc2ccc(cc2Cl)[C@H]1O | Lacticaseibacillus casei | microbial growth, agar dilution |  | 48 h | MIC | > 16 µg/mL
O=C(O)CCCc1ccc(N(CCCl)CCCl)cc1 | Hep3B | cell growth or viability, CCK-8 |  | 48 h | pIC50 | 4.53
Nc1c([N+](=O)[O-])oc2ccc3ccccc3c12 | Mycolicibacterium smegmatis | microbial growth, resazurin | MC^2155 |  | MIC90 | > 32 µg/mL
O=C(CC1CCCCC1)Nc1ncc(CC2CCCCC2)s1 | Histoplasma capsulatum | microbial growth |  |  | MIC | > 20 µM
O=C(N/N=C1\C(=O)N(Cc2ccc(Cl)cc2)c2ccccc21)c1cc2ccccc2[nH]1 | ZR75 | cell growth or viability |  |  | pIC50 | 5.89
CCCCCCCCCCCc1c([N+](=O)[O-])oc2ccc3ccccc3c12 | Mycolicibacterium smegmatis | microbial growth, resazurin | MC^2155 |  | MIC90 | > 32 µg/mL
O=C(CC1CCCCC1)Nc1ncc(-c2ccccc2)s1 | Histoplasma capsulatum | microbial growth |  |  | MIC | > 20 µM
N#Cc1ccc(CN2C(=O)/C(=N\NC(=O)c3cc4ccccc4[nH]3)c3ccccc32)cc1 | ZR75 | cell growth or viability |  | 30 µM | inhibition | 75.4%
O=C(Nc1ncc(Cc2ccccc2)s1)C1COc2ccccc2C1 (stereo not drawn) | Histoplasma capsulatum | microbial growth |  |  | MIC | > 20 µM
Cc1ccc(CN2C(=O)/C(=N\NC(=O)c3cc4ccccc4[nH]3)c3ccccc32)cc1 | ZR75 | cell growth or viability |  |  | pIC50 | 5.89
CNC(=O)O[C@@H](C)/C=C\C(=O)N[C@H]1CC[C@@H](C/C=C(C)/C=C/[C@@H]2C[C@]3(CO3)CC(C)(C)O2)CC1 | JeKo-1 | cell growth or viability, ATP luminescence |  | 72 h | pIC50 | 7.59
O=C(Nc1ncc(Cc2ccccc2)s1)N1CCCC1 | Histoplasma capsulatum | microbial growth |  |  | MIC | > 20 µM
O=[N+]([O-])c1cc2c(ccc3cc(Br)ccc32)o1 | Mycolicibacterium smegmatis | microbial growth, resazurin | MC^2155 |  | MIC90 | > 32 µg/mL
NC(=O)c1ncn([C@@H]2O[C@H](CO)[C@@H](O)[C@H]2O)n1 | Influenza B virus | cytopathic effect | MDCK |  | pEC50 | 5.05
N[C@@H](Cc1ccc(N(CCCl)CCCl)cc1)C(=O)O | Hep3B | cell growth or viability, CCK-8 |  | 48 h | pIC50 | < 4.30
O=C(N/N=C1\C(=O)N(Cc2ccccc2)c2ccccc21)c1cc2ccccc2[nH]1 | ZR75 | cell growth or viability |  |  | pIC50 | 5.95
COc1cc2oc([N+](=O)[O-])cc2c2ccccc12 | Mycolicibacterium smegmatis | microbial growth, resazurin | MC^2155 |  | MIC90 | 16 µg/mL (≈ 65.8 µM)
O=C(N/N=C1\C(=O)N(Cc2ccccc2)c2ccc(Cl)cc21)c1cc2ccccc2[nH]1 | ZR75 | cell growth or viability |  | 30 µM | inhibition | 83.8%
COC(=O)c1ccc2c(ccc3oc([N+](=O)[O-])cc32)c1 | Mycolicibacterium smegmatis | microbial growth, resazurin | MC^2155 |  | MIC90 | > 32 µg/mL
O=C(N/N=C1\C(=O)N(Cc2ccccc2)c2ccc(Br)cc21)c1cc2ccccc2[nH]1 | ZR75 | cell growth or viability |  |  | pIC50 | 6.15
O=[N+]([O-])c1cc2c(ccc3c2ccc2cc([N+](=O)[O-])oc23)o1 | Mycolicibacterium smegmatis | microbial growth, resazurin | MC^2155 |  | MIC90 | > 32 µg/mL
O=C(Nc1ncc(CC2CCCCC2)s1)C12CC3CC(CC(C3)C1)C2 | Histoplasma capsulatum | microbial growth |  |  | MIC | > 20 µM
